The results in this text go back to ChEMBL document CHEMBL1165851, “Synthesis and inhibitory evaluation of cyclohexen-2-yl- and cyclohexyl-substituted phenols and quinones to endothelial cell and cancer cells” (Eur J Med Chem, 2010).

As usually defined, the pIC50 is the negative decadic logarithm of the IC50, by convention in mol/L.

pIC50: −log10 of the molar value.

For one data set, the system named is Bel-7402. In words: Antiproliferative activity human Bel7402 cells after 96 hrs by MTT assay. Conditions: for pIC50: Homo sapiens, Bel-7402, 96 h, read-out: IC50; for IC50: bel-7402. (In general: Tetrazolium dyes change colour on reduction, which living cells bring about.)
The subject of another data set is MCF7. In words: Antiproliferative activity human MCF7 cells after 96 hrs by MTT assay. The following applies: for pIC50: Homo sapiens, MCF7, 96 h, read-out: IC50; for IC50: mcf7.
A further data set has as its system A549. The data set is described as follows: Antiproliferative activity human A549 cells after 96 hrs by MTT assay. The following applies: for pIC50: Homo sapiens, A549, 96 h, read-out: IC50; for IC50: a549.
Another data set deals with HUVEC. The data set is described as follows: Antiproliferative activity HUVEC after 96 hrs by MTT assay. The following applies: for pIC50: Homo sapiens, HUVEC, 96 h, read-out: IC50; for IC50: huvec.
The nature of data set [1]: Antiproliferative activity human CCC-HPF1 cells after 20 hrs by MTT assay. Type of data set: cell-based. Conditions: ccc-hpf1, 96 h, in the assay text read “96 hrs” for “20 hrs”; call rule not given here. Summed up: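 HUVECs isolated from fresh umbilical cords and used at passages 3–8, grown in EGM-2. A549 and Bel-7402 in RPMI 1640; MCF-7 and ccc-HPF-1 in DMEM; all at 37 °C, 5% CO2. Seeded 1000 (HUVEC, Bel-7402), 1500 (MCF-7, ccc-HPF-1) or 2000 (A549) cells/well and left 20 h. Compound then added from PBS dilutions (final DMSO 0.1%), triplicate, 96 h. Readout MTT viability; IC50/CC50 from viability versus concentration.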

Turning to `Cc1ccc(C2C=CCCC2)c(O)c1O` (stereo not given), the pIC50 with Bel-7402 was 4.52; in the data set on MCF7, 4.49; with A549, 4.45; with HUVEC, 4.57.

Take `CC1=CC(=O)C(C2C=CCCC2)=CC1=O` (stereo not given): the pIC50 in the data set with Bel-7402 was no more than 4.30; with MCF7, no more than 4.30; in the data set on A549, 4.51; with HUVEC, 5.04.

In the case of `CC(C)(C)c1cc(O)c(C2CCCCC2)cc1O`, the pIC50 was 4.52 in the data set with Bel-7402, no more than 4.30 in the data set on MCF7, 4.44 in the data set with A549 and 5.13 in the data set on HUVEC.

In the case of `Oc1cccc2c1C1CCCCC1O2` (stereo not given), in data set [1], the CC50 entry is “Not Active”. The IC50 result in the data set on Bel-7402, in the data set on MCF7, in the data set on A549 and in the data set on HUVEC was “Not Active” in each case.

On to `Cc1c(O)ccc(C2C=CCCC2)c1O` (stereo not given), for which, in data set [1], the CC50 entry is “Not Active”. For the same compound, the IC50 result in the data set on Bel-7402, with MCF7, with A549 and with HUVEC was “Not Active” throughout.

On to `O=C1C=C(C2C=CCCC2)C(=O)c2ccccc21` (stereo not given), for which the pIC50 with Bel-7402 is 4.51; in the data set on MCF7, 4.40; in the data set with A549 it was 4.50; with HUVEC, 4.57.

For the compound `Oc1ccccc1C1C=CCCC1` (stereo not given), the pIC50 was no more than 4.30 with Bel-7402, no more than 4.30 with MCF7, no more than 4.30 with A549 and 4.50 in the data set on HUVEC.

For the compound `Oc1c(C2C=CCCC2)ccc(C2C=CCCC2)c1O` (stereo not given), the pIC50 in the data set with Bel-7402 is no more than 4.30; with MCF7, no more than 4.30; in the data set with A549, no more than 4.30; in the data set on HUVEC, 4.54.

`Cc1cc(O)c(O)c(C2C=CCCC2)c1` (stereo not given): the pIC50 in the data set on Bel-7402 is 4.57; in the data set on MCF7 it was no more than 4.30; in the data set on A549, 4.46; in the data set on HUVEC, 4.82.

For the compound `Cc1cc(O)c(O)cc1C1C=CCCC1` (stereo not given), the pIC50 is 5.07 in the data set with Bel-7402, 4.58 in the data set with MCF7, 5.02 in the data set with A549 and 5.33 with HUVEC.

On to `Cc1c(O)c(C2C=CCCC2)cc(C2C=CCCC2)c1O` (stereo not given), for which the pIC50 in the data set with Bel-7402 was no more than 4.30; with MCF7, no more than 4.30; with A549 it was no more than 4.30; in the data set with HUVEC it was 4.48.

For `Oc1cc(C2C=CCCC2)c(O)cc1C1C=CCCC1` (stereo not given), the pIC50 in the data set on Bel-7402 is no more than 4.30; in the data set with MCF7 it was no more than 4.30; in the data set with A549 it was no more than 4.30; in the data set with HUVEC it was 5.70.

Take `Oc1c(C2C=CCCC2)ccc2ccccc12` (stereo not given): the pIC50 in the data set on Bel-7402 is no more than 4.30; in the data set with MCF7, no more than 4.30; in the data set on A549, no more than 4.30; in the data set with HUVEC it was 4.66.

Take `Cc1cc(O)c(O)cc1C1CCCCC1`: the pIC50 with Bel-7402 is 4.64; with MCF7, 4.51; in the data set on A549, 4.56; with HUVEC, 5.08.

`O=C1C=C(C2C=CCCC2)C(=O)C=C1C1C=CCCC1` (stereo not given): the pIC50 is no more than 4.30 with Bel-7402, no more than 4.30 with MCF7, no more than 4.30 in the data set on A549 and 5.21 in the data set on HUVEC.

As for `CC(C)(C)c1cc(O)c(C2C=CCCC2)cc1O` (stereo not given), the pIC50 was no more than 4.30 in the data set with Bel-7402, no more than 4.30 in the data set on MCF7, no more than 4.30 in the data set with A549 and 5.85 with HUVEC.

Take `CC(C)(C)C1=CC(=O)C(C2C=CCCC2)=CC1=O` (stereo not given): the pIC50 is no more than 4.30 in the data set with Bel-7402, no more than 4.30 in the data set on MCF7, no more than 4.30 in the data set on A549 and 5.17 in the data set with HUVEC.

Take `CC(C)(C)c1cc2c(cc1O)C1CCCCC1O2` (stereo not given): the pIC50 in the data set on Bel-7402 is no more than 4.30; with MCF7 it was no more than 4.30; in the data set with A549, no more than 4.30; with HUVEC, 4.65.

Regarding `CC(C)(C)c1cc(O)cc(C2C=CCCC2)c1O` (stereo not given), the pIC50 is no more than 4.30 in the data set on Bel-7402, no more than 4.30 in the data set with MCF7, no more than 4.30 in the data set with A549 and 4.94 with HUVEC.

`Oc1cc(C2CCCCC2)c(O)cc1C1CCCCC1`: the pIC50 with Bel-7402 is no more than 4.30; with MCF7, no more than 4.30; in the data set with A549, no more than 4.30; in the data set on HUVEC, 5.09.

On to `O=C1C=C(C2CCCCC2)C(=O)C=C1C1CCCCC1`, for which the pIC50 in the data set on Bel-7402 was 4.50; in the data set with MCF7, no more than 4.30; with A549, 4.50; in the data set with HUVEC, 5.11.

As to `CC(C)(C)C1=CC(=O)C(C2CCCCC2)=CC1=O`, the pIC50 with Bel-7402 was no more than 4.30; in the data set with MCF7 it was no more than 4.30; with A549, no more than 4.30; in the data set on HUVEC it was 5.22.

Consider `Cc1cc(O)c2c(c1)OC1CCCCC21` (stereo not given), for which, in data set [1], the CC50 entry is “Not Active”. For the same compound, the IC50 entry with Bel-7402, with MCF7, in the data set on A549 and with HUVEC was “Not Active” throughout.

For the compound `CC(C)(C)c1cc(O)c(O)c(C2C=CCCC2)c1` (stereo not given), the pIC50 in the data set with Bel-7402 was no more than 4.30; in the data set on MCF7, no more than 4.30; in the data set on A549, no more than 4.30; in the data set on HUVEC it was 5.00.

Regarding `Cc1cc(O)c(C2C=CCCC2)c(O)c1` (stereo not given), the CC50 entry in data set [1] is reported as “Not Active”. Moreover, the IC50 entry with Bel-7402, with MCF7, with A549 and with HUVEC was “Not Active” in each case.

In the case of `CO[C@@H]1[C@H](OC(=O)NC(=O)CCl)CCC2(CO2)[C@H]1[C@@]1(C)O[C@@H]1CC=C(C)C` (single isomer, unassigned) [O-CHLOROACETYLCARBAMOYLFUMAGILLOL], the pIC50 with Bel-7402 was no more than 4.30; with MCF7 it was no more than 4.30; with A549 it was 4.30; in the data set on HUVEC, 8.05.

Take `COc1cccc2c1C(=O)c1c(O)c3c(c(O)c1C2=O)C[C@@](O)(C(=O)CO)C[C@@H]3O[C@H]1C[C@H](N)[C@H](O)[C@H](C)O1` [DOXORUBICIN]: the pIC50 with Bel-7402 is 6.24.

For the compound `CC(=O)O[C@H]1C(=O)[C@@]2(C)[C@H]([C@H](OC(=O)c3ccccc3)[C@]3(O)C[C@H](OC(=O)[C@H](O)[C@@H](NC(=O)c4ccccc4)c4ccccc4)C(C)=C1C3(C)C)[C@]1(OC(C)=O)CO[C@@H]1C[C@@H]2O` [PACLITAXEL], the pIC50 in the data set on A549 is 8.31.
